The full list was thinned out, with hits kept by preference.
HSF1 activator = increases HSF-1 driven luciferase reporter signal | NIH3T3-HGL HSF-1 luciferase reporter, MG132, 8 h; 100% = twice DMSO control signal | activation, % at 9 µM | 300,000 compounds, 1.7% hits | AID 504408;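 active = mean replicate activation of at least 50% with a set share of replicates each reaching 50%; inconclusive = only one of those two conditions met; inactive = mean below 50% and too few replicates reaching it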
T cruzi repl = T. cruzi replication inhibition. inhibition, % (test concentration not listed). 300,000 compounds, 1.4% hits. T. cruzi beta-gal in NIH3T3, luminescence, 90 h;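 active = mean inhibition across valid replicates above about 55%, limit read from the data; inconclusive = mean below that limit but half or more replicates reach it; inactive = mean below it, under half of replicates reach it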;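 note: signal also drops with host cell toxicity which is not excluded here; higher percent means less beta-gal luminescence so fewer parasites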
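compound dosing = single 50 nL compound addition per well in DMSO | material = NIH/3T3 host cells with β-galactosidase reporter T. cruzi | input = 5,000 host fibroblasts per well | timing = ≥90 h infection period, 3 h prior cell attachment | read-out basis = percent inhibition of parasite-derived β-gal signal | detection = GalScreen β-gal luminescence, detergent lysis, 60 min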
L major viab = Leishmania major promastigote growth inhibition; inhibition, % at 10 µM; Leishmania major promastigotes, resazurin fluorescence viability; 200,000 compounds, 9% hits; AID 1063; in the data active = inhibition above about 50%;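 note: promastigotes grown with compound for 44 hours at 28 °C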
Hsp70 act = Hsp70 transcriptional activation, primary screen; HeLa Hsp70 promoter luciferase reporter, luminescence; scaled: vehicle 0, proteasome-inhibitor control 100%; activation, % at 10 µM; 200,000 compounds, 0.04% hits;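 active = activation above the mean across all tested compounds plus 3 SD, cutoff set per campaign, cut at about 5.5% in these data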
HSF1 inh = HSF1 inhibition. NIH3T3-HGL HSE-luciferase, MG132-induced, luminescence 8 h; stronger effect = lower value. activity change, negative = inhibition, % at 7.5 µM (by protocol). 300,000 compounds, 0.77% hits. AID 2098;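 active = more than half of replicate wells show activity change below -50%, luminescence cut by over half; inconclusive = some wells, but at most half, below -50%; inactive = no replicate well below -50%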;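 note: luciferase reports HSF-1 transcriptional activity via heat shock element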
Large screens that a line does not name were inactive.

COC(=O)c1cccc(Cn2cc([N+](=O)[O-])cn2)c1	none
COc1cc(/C=N/N=C2/C(=O)Nc3ccccc32)cc(OC)c1O	HSF1 inh -72.4
COc1ccccc1-n1c(SCC(=O)c2ccc(O)cc2O)nc2cc([N+](=O)[O-])ccc21	L major viab 51
O=C(N/N=C\c1cn[nH]c1-c1ccccc1)c1cccs1	HSF1 inh -74
Cc1ccc(N2C(=O)NC(NS(=O)(=O)c3ccccc3)(C(F)(F)F)C2=O)cc1 (configuration not stated)	HSF1 inh -79.3 (no result: L major viab, Hsp70 act)
COc1ccc(N(C)C(=O)c2oc(=O)c3ccccc3c2-c2ccccc2)c(OC)c1	HSF1 inh -79.1 (no result: L major viab, Hsp70 act)
O=S(=O)(NCCC(c1ccc(F)cc1)c1ccco1)c1ccccc1 (configuration not stated)	none
CCOc1ccc2nc3sc(C(=O)N4CCOCC4)c(N)c3cc2c1	L major viab 93
COC(=O)C1=C(C)NC(C)=C(C(=O)OC)C1c1cn(-c2ccccc2)nc1-c1ccco1	L major viab 64
Cc1cccn2c(=O)c(C=NCc3ccco3)c(Nc3ccc(SC(F)F)cc3)nc12	L major viab 91
O=C(CCNS(=O)(=O)c1ccccc1)NNC(=O)C1COc2ccccc2O1 (configuration not stated)	none (no result: L major viab, Hsp70 act)
COC(=O)c1[nH]c2ccccc2c1NC(=O)/C=C/c1ccc2c(c1)OCO2	HSF1 activator 78.2
O=C(Nc1nc(-c2ccccn2)cs1)c1ccco1	L major viab 99.7
O=C(COC(=O)c1ccc(Br)o1)NCCc1ccccc1	none
Cc1cccc(Oc2nc3ccccn3c(=O)c2/C=C(\C#N)C(=O)NC2CCS(=O)(=O)C2)c1 (configuration not stated)	none
O=C(Nc1cccc(NC(=O)c2ccco2)c1)c1ccc2c(c1)OCCO2	L major viab 51
CCC1CCCCN1C(=O)CCc1nnc(Cc2cc(OC)ccc2OC)o1 (configuration not stated)	none (no result: L major viab, Hsp70 act)
Cc1ccc(NC(=S)N(CCN2CCCCC2)Cc2ccco2)cc1	none
O=C(CSc1n[nH]c(=O)n1Cc1ccco1)Nc1ccccc1Cl	none (no result: L major viab, Hsp70 act)
CC(C)c1nc(SCC(=O)Nc2c[nH]c(=O)[nH]c2=O)c2cnn(-c3ccccc3)c2n1	none
CC(=N/O)/C(C)=N\NC(=O)c1ccccn1	HSF1 inh -66
Cc1ccc(S(=O)(=O)Nc2cc(C(C)C)c(O)cc2C)cc1	L major viab 76
O=C(NC1=NCCS1)c1cccc(OC(F)F)c1	none
COc1cccc(-n2c([S-])c(C(=O)Nc3ccc(C(F)(F)F)cc3)[n+]3ccccc23)c1	none
CCc1cccc2c1NC(=O)C21N2CCCC2C(C(=O)c2ccc3ccccc3c2)C12C(=O)Nc1ccccc12 (configuration not stated)	L major viab 82
Cc1ccc(Nc2nc(CSc3nnnn3-c3ccccc3)cs2)cc1	HSF1 activator 70
Cc1ccc(C(=O)CSc2nnnn2C(C)C)c(C)c1	HSF1 activator 54
COc1ccc(NC(=O)CC23CC4CC(CC(Br)(C4)C2)C3)c(OC)c1	none (no result: L major viab, Hsp70 act)
C=CCc1ccc(OCCCCNC2CCCC2)c(OC)c1	L major viab 89
COC(=O)Oc1ccc(/C=C/C(=O)OC(C)C)cc1OC(=O)OC	L major viab 80.3
COc1ccc(Oc2cnn(-c3ccccc3)c(=O)c2Br)cc1	none
CC(Sc1nc2c(c(=O)[nH]1)CCCC2)C(=O)Nc1ccccc1C#N (configuration not stated)	none (no result: L major viab, Hsp70 act)
COC(=O)c1cc(OC)c(OC)cc1NC(=S)N1CCCC1	HSF1 activator 62.4, L major viab 87.9
Cc1cccc(NC(=O)CSc2nc(N)cc(N)n2)c1	none
CCCN1C(=O)/C(=C/c2nc3ccccc3c(=O)[nH]2)c2ccccc21	L major viab 100
O=C(Cn1nnc(-c2ccccc2)n1)c1ccccc1	none
O=c1c2cc(N3CCOCC3)ccc2[nH]c(=S)n1Cc1ccccc1Cl	none
Cc1cc(C(=O)NC2CC(C)(C)Cc3c2cnn3-c2ccc(F)cc2)no1 (configuration not stated)	none (no result: L major viab, Hsp70 act)
O=C(O)CNS(=O)(=O)c1ccc2c(c1)Cc1cc(S(=O)(=O)NCC(=O)O)ccc1-2	none (no result: L major viab, Hsp70 act)
CCN(CC)S(=O)(=O)c1cccc(C(=O)Nc2cc(C)cc(C)c2)c1	none
Cc1ccc(C)c(N=Nc2ccc(O)c3ncccc23)c1	L major viab 100
Cc1ccccc1NC(=O)C1COc2ccccc2O1 (configuration not stated)	HSF1 activator inconclusive (no result: L major viab, Hsp70 act)
CC(=O)Nc1nc2ccccc2n1CCOc1ccccc1	none
Cc1cccc2cc3c(N)c(C#N)sc3nc12	HSF1 inh -54.1
C/C(=N\NC(=O)c1c[nH]c2ccccc12)c1ccccn1	T cruzi repl 82, L major viab 100
O=c1[nH]c(N/N=C\c2ccc3c(c2)OCO3)nc2ccccc12	HSF1 activator inconclusive, L major viab 51
Cc1cc(C(=O)NNc2ccc(F)cc2F)no1	none (no result: T cruzi repl, L major viab, Hsp70 act)
CCCCNS(=O)(=O)c1cc2c3c(c1)CCN3C(=O)CC2	none (no result: L major viab, Hsp70 act)
CC(C)CC1NC(=O)N(CC(=O)NC2CCCc3ccccc32)C1=O (configuration not stated)	none (no result: HSF1 activator, HSF1 inh)
Cc1ccc(OCCCCNC2CCCCC2)c(C)c1	T cruzi repl 55, L major viab 94
COc1ccccc1NC(=O)CN1CCN(CC(=O)Nc2ccc(F)cc2F)CC1	HSF1 activator 68.5 (no result: L major viab, Hsp70 act)
Cc1cccc2cc3c(N)c(C(=O)Nc4ccc(N5CCOCC5)cc4)sc3nc12	none
COc1cc(/C=N/O)ccc1OCc1ccc(Cl)cc1	HSF1 activator 108
C/C=C/c1c(F)c(F)c(Oc2ccc(C(=O)O)cc2)c(F)c1F	HSF1 activator 124.8
COc1cc2ncnc(NCc3ccc(Cl)cc3)c2cc1OC	L major viab 62
CCCCOC(=O)n1c(SCC(=O)N(CC)CC)nc2ccccc21	none
CCCCn1cnc2sc3c(c2c1=N)CCCC3	none
CC(=O)c1c(C)[nH]c(C(=O)OCC(=O)Nc2sc3c(c2C#N)CCC(C)C3)c1C (configuration not stated)	none (no result: L major viab, Hsp70 act)
CCOC(=O)Cn1nnnc1C(CC)N(Cc1cccs1)Cc1cc2cc(C)ccc2[nH]c1=O (configuration not stated)	L major viab 95
COc1ccc(OC)c(/C=N/Nc2nncn2/N=C/c2cc(OC)ccc2OC)c1	HSF1 activator 81
Cc1ccccc1OCC(=O)N1N=C(c2cccnc2)CC1(O)C(F)(F)F (configuration not stated)	L major viab 51
COc1ccc(NC(=O)CCNS(=O)(=O)c2ccc3[nH]c(=O)oc3c2)cc1Cl	none (no result: L major viab, Hsp70 act)
Cc1c(NC(=O)c2c(N)sc3c2CCCC3)c(=O)n(-c2ccccc2)n1C	none
O=C(CCNc1n[nH]c(=O)[nH]c1=O)N/N=C/c1ccc(C(F)(F)F)cc1	none
COc1ccc(/C=C/C(=O)c2cc(F)ccc2OC(=O)c2ccccc2)cc1OC	L major viab 100
COc1ccc(-c2cc(C(=O)Nc3c(C)n(C)n(-c4ccccc4)c3=O)no2)cc1	none
CCCCSc1ncnc2[nH]ncc12	none (no result: L major viab, Hsp70 act)

Assay outcomes (PubChem)
